Test results taken from ChEMBL document CHEMBL3272038, “Synthesis and central nervous system depressant activity of some bicyclic amides” (J Med Chem, 1976).
Active and inactive are the calls of the source. The calls are words filed in the database; no cut-off is given here.

Legend:
[1] = test system: Mus musculus; assay: Central nervous depressant activity in ip dosed mouse assessed as induction of ataxia; assay type: functional; conditions: Central nervous system
Summary of the method: (§1)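 Behavioral scoring in mice used a modified Irwin observational method. Compounds were given ip at ten animals per dose. Ataxia and loss of righting reflex were recorded, and ED50 values are in mg/kg ip.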

[2] = Acute toxicity in ip dosed Royal Hart Wistar rat; assay type: organism-based; conditions: in vivo
Summary of the method: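 Paired male Royal Hart Wistar rats (136–160 g) were housed in wire cages and dosed ip. LD50 was read 2 hr after administration, using four rats per substance, and estimated by probit analysis.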

[3] = test system: Mus musculus; assay: Central nervous depressant activity in ip dosed mouse assessed as loss of righting reflex; assay type: functional; conditions: Central nervous system; summary of the method: as §1
[4] = organism: Mus musculus; assay: Anticonvulsant activity in mouse assessed as protection against N-sulfamoylhexahydroazepine-induced convulsions; assay type: functional
Summary of the method: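 N-sulfamoylhexahydroazepine convulsion test in mice, run by an earlier published method. Compounds were given ip at ten animals per dose, and ED50 is expressed in mg/kg ip.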

[5] = test system: Mus musculus; assay: Reinduction of anesthesia-induced loss of righting in dosed mouse administered compound following recovery from hexobarbital anesthesia; assay type: functional
Summary of the method: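 Mice were anesthetized with hexobarbital (70 mg/kg iv). Compound was given ip immediately on recovery, and reinduction of loss of righting was timed from that point. The method was modified from earlier work, and RD50 is expressed in mg/kg ip.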

[6] = organism: Mus musculus; assay: Anticonvulsant activity in mouse assessed as protection against maximal electroshock-induced seizures; assay type: functional
Summary of the method: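 Maximal electroshock seizure test in mice, run by an earlier published method. Compounds were given ip at ten animals per dose, and ED50 is expressed in mg/kg ip.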

[7] = test system: Mus musculus; assay: Anticonvulsant activity in mouse assessed as protection against N-sulfamoylhexahydroazepine-induced convulsions at 200 mg/kg, ip; assay type: functional, organism-based; design: dose 200 mg/kg
[8] = test system: Mus musculus; assay: Anticonvulsant activity in mouse assessed as protection against maximal electroshock-induced seizures at 200 mg/kg, ip; assay type: functional, organism-based; design: dose 200 mg/kg
[9] = test system: Mus musculus; assay: Anticonvulsant activity in mouse assessed as protection against maximal electroshock-induced seizures at 100 mg/kg, ip; assay type: functional, organism-based; design: dose 100 mg/kg
[10] = test system: Mus musculus; assay: Anticonvulsant activity in mouse assessed as protection against N-sulfamoylhexahydroazepine-induced convulsions at 400 mg/kg, ip; assay type: functional, organism-based; design: dose 400 mg/kg

For O=C1CCC2(c3ccccc3)OCCCN12 (stereo not drawn), the ED50 [1] was 37.5 mg/kg, the LD50 [2] was 500 mg/kg and the ED50 [3] was 150 mg/kg. It also gave an ED50 [4] of 169 mg/kg, an RD50 [5] of 34 mg/kg and an ED50 [6] of 92 mg/kg.

With COc1ccc(C(=O)CCC(=O)NCCCO)cc1 the ED50 [1] was 150 mg/kg, the LD50 [2] was 800 mg/kg and the ED50 [3] was 800 mg/kg. The ED50 [4] was greater than 600 mg/kg, the RD50 [5] was less than 600 mg/kg and the ED50 [6] was greater than 600 mg/kg.

For Cc1ccc(C(=O)CCC(=O)NCCCO)cc1, the ED50 [1] was 300 mg/kg, the LD50 [2] was 750 mg/kg and the ED50 [3] was 700 mg/kg. It also gave an ED50 [4] greater than 300 mg/kg, an RD50 [5] of less than 300 mg/kg and an ED50 [6] greater than 300 mg/kg.

O=C(CCC(=O)c1ccc(F)cc1)NCCCO showed an ED50 [1] of 300 mg/kg, an LD50 [2] greater than 800 mg/kg and an ED50 [3] of 500 mg/kg. The ED50 [4] was greater than 400 mg/kg, the RD50 [5] was greater than 400 mg/kg and the ED50 [6] was greater than 400 mg/kg.

With CCC1(c2ccccc2)C(=O)N=C([O-])NC1=O.[Na+] (stereo not drawn) [PHENOBARBITAL SODIUM] the ED50 [1] was 62.5 mg/kg, the LD50 [2] was 225 mg/kg and the ED50 [3] was 83 mg/kg. It also gave an ED50 [4] of 8 mg/kg, an RD50 [5] of 65.6 mg/kg and an ED50 [6] of 15.4 mg/kg.

Work on O=C1CCC2(c3ccccc3)OCCN12 (stereo not drawn) yielded an ED50 [1] of less than 50 mg/kg, an LD50 [2] of 300 mg/kg and an ED50 [3] of 150 mg/kg. The Activity [7] was “inactive”, the Activity [8] was “inactive” and the RD50 [5] was 37.5 mg/kg.

In the case of O=C(CCC(=O)c1ccc(Cl)cc1)NCCCO, the ED50 [1] is reported as 300 mg/kg, the LD50 [2] is reported as 633 mg/kg and the ED50 [3] is reported as 325 mg/kg. It also gave an ED50 [4] greater than 300 mg/kg, an RD50 [5] of less than 300 mg/kg and an ED50 [6] greater than 300 mg/kg.

For COc1ccc(C23CCC(=O)N2CCCO3)cc1 (stereo not drawn), the ED50 [1] was less than 150 mg/kg, the ED50 [3] was less than 150 mg/kg and the ED50 [4] was 138 mg/kg. For the same compound, the RD50 [5] was less than 150 mg/kg and the ED50 [6] was 93.8 mg/kg.

With Cc1ccc(C23CCC(=O)N2CCCO3)cc1 (stereo not drawn) the ED50 [1] was less than 50 mg/kg, the LD50 [2] was 675 mg/kg and the Activity [9] was “inactive”. The ED50 [3] was 160 mg/kg, the Activity [7] was “inactive” and the RD50 [5] was greater than 100 mg/kg.

Work on CCC1(c2ccccc2)CCC(=O)NC1=O (stereo not drawn) [GLUTETHIMIDE] yielded an ED50 [1] of 100 mg/kg, an LD50 [2] of 350 mg/kg and an ED50 [3] of 229 mg/kg. For the same compound, the Activity [10] was “inactive”, the RD50 [5] was 112.5 mg/kg and the ED50 [6] was 24.7 mg/kg.

Compound O=C1CCC2(c3ccc(F)cc3)OCCCN12 (stereo not drawn) has an ED50 [1] of 75 mg/kg, an LD50 [2] of 600 mg/kg and an ED50 [3] of 100 mg/kg. It also gave an ED50 [4] of 50 mg/kg, an RD50 [5] of 66 mg/kg and an ED50 [6] of 68.7 mg/kg.

Compound O=C1CCC2(c3cccs3)OCCCN12 (stereo not drawn) has an ED50 [1] greater than 75 mg/kg, an LD50 [2] of 467 mg/kg and an ED50 [3] greater than 75 mg/kg. It also gave an ED50 [4] greater than 75 mg/kg, an RD50 [5] of 46.5 mg/kg and an ED50 [6] of 112 mg/kg.

Work on Cc1ccc(C(=O)CCC(=O)NCCCO)c(C)c1 yielded an ED50 [1] of 150 mg/kg, an LD50 [2] of 633 mg/kg and an ED50 [3] of 150 mg/kg. For the same compound, the ED50 [4] was greater than 150 mg/kg, the RD50 [5] was less than 150 mg/kg and the ED50 [6] was greater than 150 mg/kg.

O=C(CCC(=O)c1cccs1)NCCCO showed an ED50 [1] of 300 mg/kg, an LD50 [2] of 475 mg/kg and an ED50 [3] of 300 mg/kg. The ED50 [4] was greater than 300 mg/kg, the RD50 [5] was greater than 300 mg/kg and the ED50 [6] was greater than 300 mg/kg.

For O=C1CCCC2(c3ccccc3)OCCN12 (stereo not drawn), the ED50 [1] was less than 150 mg/kg, the ED50 [3] was greater than 150 mg/kg and the ED50 [4] was 150 mg/kg. The RD50 [5] was 69 mg/kg and the ED50 [6] was 158 mg/kg.

Cc1ccc(C23CCC(=O)N2CCCO3)c(C)c1 (stereo not drawn) showed an ED50 [1] of less than 50 mg/kg, an LD50 [2] of 600 mg/kg and an ED50 [3] of 150 mg/kg. It also gave an ED50 [4] of less than 150 mg/kg, an RD50 [5] of less than 150 mg/kg and an ED50 [6] greater than 150 mg/kg.

O=C1CCC2(c3ccc(Cl)c(Cl)c3)OCCCN12 (stereo not drawn) showed an ED50 [1] of less than 150 mg/kg, an LD50 [2] of 550 mg/kg and an ED50 [3] of less than 150 mg/kg. For the same compound, the ED50 [4] was less than 75 mg/kg, the RD50 [5] was greater than 150 mg/kg and the ED50 [6] was 112 mg/kg.

Compound O=C1CCC2(c3ccc(Cl)cc3)OCCCN12 (stereo not drawn) has an ED50 [1] of 75 mg/kg, an LD50 [2] of 675 mg/kg and an ED50 [3] of 81.2 mg/kg. For the same compound, the ED50 [4] was 91.7 mg/kg, the RD50 [5] was greater than 100 mg/kg and the ED50 [6] was 58 mg/kg.

O=C1CCCC2(c3ccccc3)OCCCN12 (stereo not drawn) showed an ED50 [1] of less than 50 mg/kg, an LD50 [2] of 500 mg/kg and an ED50 [3] of 150 mg/kg. It also gave an ED50 [4] of 122 mg/kg, an RD50 [5] of 75 mg/kg and an ED50 [6] of less than 150 mg/kg.

Work on O=C(CCC(=O)c1ccc(Cl)c(Cl)c1)NCCCO yielded an ED50 [1] of 300 mg/kg, an LD50 [2] of 500 mg/kg and an ED50 [3] of 500 mg/kg. It also gave an ED50 [4] greater than 600 mg/kg, an RD50 [5] greater than 300 mg/kg and an ED50 [6] of 450 mg/kg.
